What was measured:
[1] = biological target: T1, Bone morphogenetic protein receptor type-2 (Homo sapiens, UniProt Q13873); experiment: Inhibition of BMPR2 (174 to end residues) (unknown origin) using MBP as substrate incubated for 60 mins in presence of ATP by ADP Glo assay
T1 sequence (Q13873 whole entry): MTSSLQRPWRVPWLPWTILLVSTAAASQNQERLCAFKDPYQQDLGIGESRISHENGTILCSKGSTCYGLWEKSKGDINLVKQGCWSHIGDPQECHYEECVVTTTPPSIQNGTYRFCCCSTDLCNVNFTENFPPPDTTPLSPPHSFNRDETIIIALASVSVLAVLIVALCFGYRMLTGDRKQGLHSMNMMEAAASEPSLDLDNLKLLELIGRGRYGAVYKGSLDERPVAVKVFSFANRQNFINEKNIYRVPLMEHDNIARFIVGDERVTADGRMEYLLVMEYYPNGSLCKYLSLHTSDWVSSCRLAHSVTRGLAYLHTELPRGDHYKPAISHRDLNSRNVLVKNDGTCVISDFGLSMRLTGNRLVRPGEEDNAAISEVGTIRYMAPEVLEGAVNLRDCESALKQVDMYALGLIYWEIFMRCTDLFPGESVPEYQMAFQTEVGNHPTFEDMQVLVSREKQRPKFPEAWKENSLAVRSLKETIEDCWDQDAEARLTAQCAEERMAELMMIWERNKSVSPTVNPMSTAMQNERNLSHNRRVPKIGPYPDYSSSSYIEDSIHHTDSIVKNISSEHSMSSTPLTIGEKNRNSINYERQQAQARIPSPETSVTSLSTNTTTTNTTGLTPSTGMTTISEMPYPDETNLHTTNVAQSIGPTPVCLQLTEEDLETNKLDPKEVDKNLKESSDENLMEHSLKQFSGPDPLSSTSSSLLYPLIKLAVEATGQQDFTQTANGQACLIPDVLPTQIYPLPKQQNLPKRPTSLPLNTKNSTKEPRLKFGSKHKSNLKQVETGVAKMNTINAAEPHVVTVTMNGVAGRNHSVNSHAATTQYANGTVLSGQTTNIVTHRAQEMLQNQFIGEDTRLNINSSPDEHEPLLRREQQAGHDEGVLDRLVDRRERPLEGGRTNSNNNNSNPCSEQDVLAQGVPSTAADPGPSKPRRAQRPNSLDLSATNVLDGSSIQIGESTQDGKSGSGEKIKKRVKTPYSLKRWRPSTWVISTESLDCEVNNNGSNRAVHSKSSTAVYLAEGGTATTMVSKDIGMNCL
Outline: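 Enzymatic inhibition of the BMPR2 kinase was read out by ADP-Glo detection of ADP formed, and IC50 values were derived from concentration–response data.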

[2] = biological target: T2, Mitogen-activated protein kinase 15 (Homo sapiens) (UniProt Q8TD08); experiment: Binding affinity to recombinant MAPK15 (unknown origin) assessed as change in melting temperature at 10 uM by DSF assay
T2 sequence (whole entry): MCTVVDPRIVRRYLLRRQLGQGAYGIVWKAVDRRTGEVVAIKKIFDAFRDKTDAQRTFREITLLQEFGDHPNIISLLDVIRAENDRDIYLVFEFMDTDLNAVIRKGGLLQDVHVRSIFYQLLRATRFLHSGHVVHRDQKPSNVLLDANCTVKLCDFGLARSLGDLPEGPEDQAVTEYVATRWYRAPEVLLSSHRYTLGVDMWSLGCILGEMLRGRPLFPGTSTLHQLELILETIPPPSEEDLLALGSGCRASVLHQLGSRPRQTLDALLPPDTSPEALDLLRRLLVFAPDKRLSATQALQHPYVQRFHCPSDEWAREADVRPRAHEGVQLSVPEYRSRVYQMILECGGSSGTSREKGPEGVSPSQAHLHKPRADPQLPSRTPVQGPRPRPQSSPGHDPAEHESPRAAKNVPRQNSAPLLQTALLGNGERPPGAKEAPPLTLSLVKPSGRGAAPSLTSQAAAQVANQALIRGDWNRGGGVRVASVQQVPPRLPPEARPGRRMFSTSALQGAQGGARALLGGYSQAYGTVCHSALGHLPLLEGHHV
Outline: (§1)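 Differential scanning fluorimetry on an in-house panel of 90 recombinant kinases. Stabilization is read as the shift in melting temperature (ΔTm) relative to ligand-free protein. Staurosporine served as the positive control, and binding was also compared against its ΔTm.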

[3] = biological target: BMP-2-inducible protein kinase (Homo sapiens) (UniProt Q9NSY1); experiment: Inhibition of recombinant BMP2K (unknown origin) at 10 uM by DSF assay relative to staurosporine; outline: as §1
[4] = biological target: T3, Tyrosine-protein kinase Mer (Homo sapiens) (UniProt Q12866); experiment: Inhibition of recombinant MERTK (unknown origin) at 10 uM by DSF assay relative to staurosporine; outline: as §1
T3 sequence (whole entry): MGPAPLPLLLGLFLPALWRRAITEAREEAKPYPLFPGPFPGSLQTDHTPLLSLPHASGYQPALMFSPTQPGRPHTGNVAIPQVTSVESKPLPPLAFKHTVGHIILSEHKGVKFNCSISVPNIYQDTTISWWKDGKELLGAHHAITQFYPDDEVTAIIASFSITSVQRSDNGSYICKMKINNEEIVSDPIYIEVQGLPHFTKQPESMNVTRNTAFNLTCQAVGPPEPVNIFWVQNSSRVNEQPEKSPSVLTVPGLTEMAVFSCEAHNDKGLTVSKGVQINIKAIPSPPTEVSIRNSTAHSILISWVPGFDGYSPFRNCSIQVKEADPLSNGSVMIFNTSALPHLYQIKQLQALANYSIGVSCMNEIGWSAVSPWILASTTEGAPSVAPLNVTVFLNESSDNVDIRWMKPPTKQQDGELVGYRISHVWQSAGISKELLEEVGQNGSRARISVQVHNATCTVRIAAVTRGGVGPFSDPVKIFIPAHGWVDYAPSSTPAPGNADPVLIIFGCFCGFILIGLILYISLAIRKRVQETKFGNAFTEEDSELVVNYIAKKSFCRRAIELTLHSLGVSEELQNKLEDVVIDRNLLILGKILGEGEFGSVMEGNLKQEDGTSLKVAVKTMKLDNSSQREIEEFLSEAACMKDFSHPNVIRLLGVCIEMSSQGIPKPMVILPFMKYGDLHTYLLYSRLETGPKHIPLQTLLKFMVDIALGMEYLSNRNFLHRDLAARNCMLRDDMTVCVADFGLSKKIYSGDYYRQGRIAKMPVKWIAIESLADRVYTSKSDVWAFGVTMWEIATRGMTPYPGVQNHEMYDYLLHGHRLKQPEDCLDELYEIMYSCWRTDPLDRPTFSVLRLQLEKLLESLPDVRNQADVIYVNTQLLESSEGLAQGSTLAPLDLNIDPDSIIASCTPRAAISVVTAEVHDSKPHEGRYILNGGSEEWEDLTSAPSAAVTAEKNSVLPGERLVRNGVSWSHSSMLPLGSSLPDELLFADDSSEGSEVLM

[5] = biological target: Mitogen-activated protein kinase 8 (Homo sapiens) (UniProt P45983); experiment: Inhibition of JNK1 (unknown origin) assessed as residual activity at 1 uM by Kinomescan assay relative to staurosporine
Chain of Mitogen-activated protein kinase 8 (Homo sapiens) (P45983 whole entry): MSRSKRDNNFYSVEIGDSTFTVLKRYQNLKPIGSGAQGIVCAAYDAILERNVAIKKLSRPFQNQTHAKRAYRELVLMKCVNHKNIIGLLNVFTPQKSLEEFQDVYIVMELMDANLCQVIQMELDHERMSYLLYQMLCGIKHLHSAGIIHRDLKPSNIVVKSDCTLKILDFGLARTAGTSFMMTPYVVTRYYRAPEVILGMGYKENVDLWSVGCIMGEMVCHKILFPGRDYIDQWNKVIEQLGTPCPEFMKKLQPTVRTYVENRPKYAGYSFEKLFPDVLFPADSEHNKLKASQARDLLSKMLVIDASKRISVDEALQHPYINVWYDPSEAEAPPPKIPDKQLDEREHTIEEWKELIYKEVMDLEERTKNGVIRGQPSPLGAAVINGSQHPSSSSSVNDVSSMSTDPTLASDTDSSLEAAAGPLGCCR

Chain of BMP-2-inducible protein kinase (Homo sapiens) (Q9NSY1 whole entry, looked up): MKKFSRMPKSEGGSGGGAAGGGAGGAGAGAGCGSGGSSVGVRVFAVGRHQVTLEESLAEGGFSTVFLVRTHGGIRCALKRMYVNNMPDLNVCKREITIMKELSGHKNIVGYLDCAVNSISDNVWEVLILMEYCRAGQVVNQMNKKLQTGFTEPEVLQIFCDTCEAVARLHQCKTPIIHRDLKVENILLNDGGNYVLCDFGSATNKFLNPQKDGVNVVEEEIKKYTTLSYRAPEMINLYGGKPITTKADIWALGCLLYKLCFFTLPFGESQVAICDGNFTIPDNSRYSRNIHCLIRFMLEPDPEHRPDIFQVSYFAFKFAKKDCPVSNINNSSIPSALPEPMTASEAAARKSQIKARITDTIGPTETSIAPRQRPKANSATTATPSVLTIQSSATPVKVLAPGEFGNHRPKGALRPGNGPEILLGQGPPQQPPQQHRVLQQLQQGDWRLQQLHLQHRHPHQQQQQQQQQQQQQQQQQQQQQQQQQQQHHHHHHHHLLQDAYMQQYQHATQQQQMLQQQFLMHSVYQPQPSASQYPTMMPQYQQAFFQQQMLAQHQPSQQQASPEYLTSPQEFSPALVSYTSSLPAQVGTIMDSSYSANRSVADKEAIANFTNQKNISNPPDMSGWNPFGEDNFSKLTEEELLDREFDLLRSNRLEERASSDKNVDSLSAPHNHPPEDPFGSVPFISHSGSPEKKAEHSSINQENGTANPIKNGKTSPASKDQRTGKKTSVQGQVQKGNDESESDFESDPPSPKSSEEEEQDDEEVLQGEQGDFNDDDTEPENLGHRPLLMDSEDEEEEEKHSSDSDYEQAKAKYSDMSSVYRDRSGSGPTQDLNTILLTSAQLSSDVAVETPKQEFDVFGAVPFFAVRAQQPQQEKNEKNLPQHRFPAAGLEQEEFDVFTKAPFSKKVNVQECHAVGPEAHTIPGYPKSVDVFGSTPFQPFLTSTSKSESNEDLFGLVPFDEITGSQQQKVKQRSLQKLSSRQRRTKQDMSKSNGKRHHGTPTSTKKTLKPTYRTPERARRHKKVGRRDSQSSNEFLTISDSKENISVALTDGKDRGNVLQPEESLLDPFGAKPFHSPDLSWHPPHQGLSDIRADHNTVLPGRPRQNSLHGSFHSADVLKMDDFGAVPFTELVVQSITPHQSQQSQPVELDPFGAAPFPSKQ

With `O=C1NCCc2ccc(cc2)Nc2nccc(n2)Nc2cc1[nH]n2` the IC50 [1] was 506 nM, the ΔTm [2] was 3.8 °C and the inhibition [3] was 30%. The inhibition [4] was 48% and the Activity [5] was 27%.
